Measured values from different studies.
Lines come from different studies, so protocols differ. ≈ marks a conversion by molar mass, not a printed value.
Observed: microbial growth

For `CC(=O)N1CCN(c2ccc(OCC3COC(Cn4ccnc4)(c4ccc(Cl)cc4Cl)O3)cc2)CC1` (centres unmarked), the MIC90 was 0.125 µg/mL (≈ 0.235 µM) (Lodderomyces parapsilosis).
The MIC of `O=[N+]([O-])c1ccc(-c2nc3ccccc3[nH]2)cc1` is reported as 512 µg/mL (≈ 2140 µM) (Aspergillus niger; ATCC16404).
For `OC(CN1CCOCC1)(Cn1cncn1)c1ccc(F)cc1F` (centres unmarked), the MIC was 31.3 µg/mL (≈ 96.5 µM) (Lodderomyces parapsilosis; broth dilution; ATCC22019; 48 h).
For `CSc1ccc(-c2nc3ccccc3[nH]2)cc1`, the MIC was 64 µg/mL (≈ 266 µM) (Aspergillus niger; ATCC16404).
`CCCCCCCCCCCCCCN1CCNCC1` gave an MIC of 0.975 µg/mL (≈ 3.45 µM) (Lodderomyces parapsilosis; broth dilution; ATCC22019; 48 h).
The EC50 of `O=C(Nc1ccccc1-c1ccc(F)c(F)c1)c1nccnc1C(F)(F)F` is reported as 0.04 µg/mL (≈ 0.105 µM) (Alternaria porri).
`CN(C)c1ccc(-c2nc3ccccc3[nH]2)cc1` has an MIC of 512 µg/mL (≈ 2160 µM) (Aspergillus niger; ATCC16404).
`C[C@@H](c1ncncc1F)[C@](O)(Cn1cncn1)c1ccc(F)cc1F` has an MIC90 of 0.016 µg/mL (≈ 0.0458 µM) (Lodderomyces parapsilosis).
For `OC(Cn1cncn1)(Cn1cncn1)c1ccc(F)cc1F`, the MIC90 was 0.5 µg/mL (≈ 1.63 µM) (Lodderomyces parapsilosis; broth dilution; 24 h).
The MIC of `CCCCCCCCCCCN1CCN(CC(O)(Cn2cncn2)c2ccc(F)cc2F)CC1` (centres unmarked) is reported as 0.24 µg/mL (≈ 0.502 µM) (Lodderomyces parapsilosis; broth dilution; ATCC22019; 48 h).
For `C[C@@H]1[C@H](O)[C@@H](C)/C=C/C=C/C=C/C=C/C=C/C=C/C=C/[C@H](O[C@@H]2O[C@H](C)[C@@H](O)[C@H](N)[C@@H]2O)C[C@@H]2O[C@](O)(C[C@@H](O)C[C@@H](O)[C@H](O)CC[C@@H](O)C[C@@H](O)CC(=O)O[C@H]1C)C[C@H](O)[C@H]2C(=O)O`, the MIC90 was 0.125 µg/mL (≈ 0.135 µM) (Lodderomyces parapsilosis).
